{
  "source": "ChEMBL document CHEMBL1153060",
  "about": "“Part 1: Structure-Activity Relationship (SAR) investigations of fused pyrazoles as potent, selective and orally available inhibitors of p38alpha mitogen-activated protein kinase” (Bioorg Med Chem Lett, 2009)",
  "key": {"[1]": {"molecular_target": "Mitogen-activated protein kinase 9 (Homo sapiens, UniProt P45984)", "sequence (P45984 whole entry)": "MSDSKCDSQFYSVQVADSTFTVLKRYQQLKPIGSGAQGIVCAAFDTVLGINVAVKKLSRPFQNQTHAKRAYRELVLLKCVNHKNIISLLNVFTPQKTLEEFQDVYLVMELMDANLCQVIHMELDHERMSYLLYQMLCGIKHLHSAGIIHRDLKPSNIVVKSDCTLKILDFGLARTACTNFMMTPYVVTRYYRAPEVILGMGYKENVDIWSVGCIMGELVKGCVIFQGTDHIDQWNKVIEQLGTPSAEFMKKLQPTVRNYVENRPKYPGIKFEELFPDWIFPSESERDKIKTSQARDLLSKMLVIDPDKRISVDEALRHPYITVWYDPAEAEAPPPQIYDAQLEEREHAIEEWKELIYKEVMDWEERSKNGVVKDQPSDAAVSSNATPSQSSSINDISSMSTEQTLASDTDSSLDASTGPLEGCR", "experiment": "Inhibition of JNK2"}, "Rattus norvegicus [2]": {"system": "Rattus norvegicus", "experiment": "Inhibition of LPS-induced TNFalpha production in Lewis rat at 0.01 mg/kg, po administered 60 mins prior to LPS challenge measured after 90 mins by ELISA"}, "[3]": {"molecular_target": "T1, Mitogen-activated protein kinase 12 (Homo sapiens, UniProt P53778)", "T1 sequence (P53778 whole entry)": "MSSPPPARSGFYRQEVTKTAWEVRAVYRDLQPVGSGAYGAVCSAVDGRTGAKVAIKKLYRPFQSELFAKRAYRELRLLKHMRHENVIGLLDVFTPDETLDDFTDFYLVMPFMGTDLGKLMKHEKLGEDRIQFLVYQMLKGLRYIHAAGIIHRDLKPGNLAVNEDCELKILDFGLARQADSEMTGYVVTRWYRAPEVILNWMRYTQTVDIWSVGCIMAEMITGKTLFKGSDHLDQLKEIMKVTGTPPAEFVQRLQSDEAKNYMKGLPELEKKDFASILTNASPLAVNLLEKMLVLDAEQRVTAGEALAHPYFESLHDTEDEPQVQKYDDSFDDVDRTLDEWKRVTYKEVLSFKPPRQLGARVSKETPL", "experiment": "Inhibition of p38-gamma"}, "Blood": {"system": "Blood", "experiment": "Inhibition of TNF-alpha-stimulated IL8 production in human whole blood incubated for 1 hr before TNFalpha challenge measured after 16 to 18 hrs", "assay_type": "functional, tissue-based", "in_short": "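Human whole blood diluted to 50% and stimulated with TNFα, with IL-8 secretion as read-out. IC50 is the mean of at least three independent dose–response curves, or of two where flagged.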"}, "Rattus norvegicus [4]": {"system": "Rattus norvegicus", "experiment": "Inhibition of LPS-induced TNFalpha production in po dosed Lewis rat administered 60 mins prior to LPS challenge measured after 90 mins by ELISA"}, "[5]": {"experiment": "Oral bioavailability in Sprague-Dawley rat at 2 mg/kg", "assay_type": "ADME, organism-based", "settings": "in vivo", "in_short": "(§1)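 Male Sprague–Dawley rats given 2.0 mg/kg iv (in DMSO) or 2.0 mg/kg po. Values are the mean of three rats. Reported parameters are CL, Vdss, t1/2, AUC(0-inf) and oral F.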"}, "[6]": {"experiment": "Solubility in simulated intestinal fluid", "assay_type": "physicochemical"}, "[7]": {"experiment": "Ratio of drug level in brain to plasma in Lewis rat", "assay_type": "ADME", "settings": "read-out: BPR"}, "Cytochrome P450 2D6": {"molecular_target": "Cytochrome P450 2D6 (Homo sapiens, UniProt P10635)", "sequence (P10635 whole entry)": "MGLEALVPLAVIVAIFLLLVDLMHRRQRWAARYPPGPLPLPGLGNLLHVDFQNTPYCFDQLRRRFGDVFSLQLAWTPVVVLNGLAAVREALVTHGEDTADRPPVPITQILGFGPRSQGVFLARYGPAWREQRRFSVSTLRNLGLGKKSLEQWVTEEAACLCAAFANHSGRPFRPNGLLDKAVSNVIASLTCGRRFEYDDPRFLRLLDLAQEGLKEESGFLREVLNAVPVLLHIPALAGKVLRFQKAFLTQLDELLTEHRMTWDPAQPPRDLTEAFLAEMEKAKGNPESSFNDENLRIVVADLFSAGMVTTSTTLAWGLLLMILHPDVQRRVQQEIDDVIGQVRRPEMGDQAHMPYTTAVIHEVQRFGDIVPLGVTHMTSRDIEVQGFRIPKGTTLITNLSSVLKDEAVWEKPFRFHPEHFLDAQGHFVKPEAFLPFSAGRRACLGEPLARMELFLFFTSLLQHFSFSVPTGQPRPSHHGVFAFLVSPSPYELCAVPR", "experiment": "Inhibition of CYP2D6", "assay_type": "ADME"}, "[8]": {"experiment": "AUC (0 to infinity) in Sprague-Dawley rat at 2 mg/kg, po", "assay_type": "ADME, organism-based", "design": "time infinity, dose 2 mg/kg, route oral", "settings": "plasma", "in_short": "as §1"}, "[9]": {"experiment": "Volume of distribution at steady state in Sprague-Dawley rat at 2 mg/kg, iv", "assay_type": "ADME, organism-based", "design": "dose 2 mg/kg, route intravenous", "settings": "in vivo, read-out: Vdss", "in_short": "as §1"}, "Rattus norvegicus [10]": {"system": "Rattus norvegicus", "experiment": "Inhibition of LPS-induced TNFalpha production in Lewis rat at 0.1 mg/kg, po administered 60 mins prior to LPS challenge measured after 90 mins by ELISA"}, "[11]": {"molecular_target": "Mitogen-activated protein kinase 11 (Homo sapiens, UniProt Q15759)", "sequence (Q15759 whole entry)": "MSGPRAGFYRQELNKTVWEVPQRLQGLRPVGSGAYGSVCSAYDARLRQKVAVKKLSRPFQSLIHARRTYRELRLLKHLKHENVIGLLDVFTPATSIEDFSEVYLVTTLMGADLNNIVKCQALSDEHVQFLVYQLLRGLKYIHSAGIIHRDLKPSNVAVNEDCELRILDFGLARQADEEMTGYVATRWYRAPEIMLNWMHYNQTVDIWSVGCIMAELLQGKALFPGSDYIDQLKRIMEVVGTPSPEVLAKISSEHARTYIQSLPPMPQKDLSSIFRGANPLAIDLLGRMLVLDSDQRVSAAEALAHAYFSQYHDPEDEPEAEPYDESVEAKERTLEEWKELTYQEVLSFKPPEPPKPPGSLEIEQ", "experiment": "Inhibition of p38beta"}, "[12]": {"experiment": "Solubility in 0.01N HCl", "assay_type": "physicochemical"}, "Cytochrome P450 1A2": {"molecular_target": "T2, Cytochrome P450 1A2 (Homo sapiens, UniProt P05177)", "T2 sequence (P05177 whole entry)": "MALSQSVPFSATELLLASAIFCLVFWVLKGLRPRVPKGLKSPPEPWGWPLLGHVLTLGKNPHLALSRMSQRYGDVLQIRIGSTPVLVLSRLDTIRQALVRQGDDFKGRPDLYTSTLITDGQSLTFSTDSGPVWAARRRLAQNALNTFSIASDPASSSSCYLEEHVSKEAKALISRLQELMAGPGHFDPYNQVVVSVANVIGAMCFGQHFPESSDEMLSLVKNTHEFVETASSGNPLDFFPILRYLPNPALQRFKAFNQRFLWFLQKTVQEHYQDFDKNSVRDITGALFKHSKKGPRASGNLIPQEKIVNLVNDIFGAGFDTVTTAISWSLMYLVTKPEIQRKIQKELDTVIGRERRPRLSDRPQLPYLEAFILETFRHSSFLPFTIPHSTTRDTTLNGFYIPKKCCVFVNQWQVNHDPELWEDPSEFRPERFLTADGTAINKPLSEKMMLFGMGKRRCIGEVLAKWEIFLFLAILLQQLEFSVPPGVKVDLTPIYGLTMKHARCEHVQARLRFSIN", "experiment": "Inhibition of CYP1A2", "assay_type": "ADME"}, "Homo sapiens": {"organism": "Homo sapiens", "experiment": "Protein binding in human plasma by ultrafiltration method", "settings": "read-out: PPB (converted)"}, "Rattus norvegicus [13]": {"system": "Rattus norvegicus", "experiment": "Inhibition of LPS-induced TNFalpha production in Lewis rat at 0.3 mg/kg, po administered 60 mins prior to LPS challenge measured after 90 mins by ELISA"}, "THP-1": {"system": "THP-1", "experiment": "Inhibition of LPS-induced TNFalpha release in human THP1 cells after 3 hrs", "assay_type": "functional, cell-based", "settings": "THP-1, 3 h", "in_short": "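THP1 cell line challenged with LPS, with TNFα secretion as read-out. IC50 is the mean of at least three independent dose–response curves, or of two where flagged.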"}, "[14]": {"molecular_target": "Mitogen-activated protein kinase 8 (Homo sapiens, UniProt P45983)", "sequence (P45983 whole entry)": "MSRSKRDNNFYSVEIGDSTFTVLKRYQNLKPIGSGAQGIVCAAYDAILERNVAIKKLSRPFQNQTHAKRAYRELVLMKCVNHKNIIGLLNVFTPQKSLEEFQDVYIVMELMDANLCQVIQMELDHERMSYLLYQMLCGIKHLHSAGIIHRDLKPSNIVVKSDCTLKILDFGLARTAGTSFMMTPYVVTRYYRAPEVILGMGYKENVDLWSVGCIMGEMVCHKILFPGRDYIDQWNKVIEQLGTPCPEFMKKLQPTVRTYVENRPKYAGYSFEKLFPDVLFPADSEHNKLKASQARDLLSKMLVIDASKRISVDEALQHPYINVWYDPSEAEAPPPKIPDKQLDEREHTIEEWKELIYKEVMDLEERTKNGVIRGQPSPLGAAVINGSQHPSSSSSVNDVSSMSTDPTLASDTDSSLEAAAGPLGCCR", "experiment": "Inhibition of JNK1"}, "Cytochrome P450 2C9": {"molecular_target": "Cytochrome P450 2C9 (Homo sapiens, UniProt P11712)", "sequence (P11712 whole entry)": "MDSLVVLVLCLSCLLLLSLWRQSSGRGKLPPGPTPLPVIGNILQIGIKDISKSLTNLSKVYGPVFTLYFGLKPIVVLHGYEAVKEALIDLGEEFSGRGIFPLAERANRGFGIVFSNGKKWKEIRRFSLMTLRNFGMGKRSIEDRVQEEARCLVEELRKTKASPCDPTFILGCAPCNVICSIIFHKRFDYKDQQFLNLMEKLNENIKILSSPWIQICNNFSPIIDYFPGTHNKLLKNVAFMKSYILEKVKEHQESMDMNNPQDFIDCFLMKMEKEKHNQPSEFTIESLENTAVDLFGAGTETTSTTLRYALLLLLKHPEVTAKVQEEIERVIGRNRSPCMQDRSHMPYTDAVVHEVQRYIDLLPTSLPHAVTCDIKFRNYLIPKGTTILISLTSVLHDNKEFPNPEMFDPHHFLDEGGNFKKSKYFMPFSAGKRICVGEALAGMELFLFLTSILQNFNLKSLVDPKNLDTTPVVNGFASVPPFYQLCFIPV", "experiment": "Inhibition of CYP2C9", "assay_type": "ADME"}, "[15]": {"experiment": "Clearance in Sprague-Dawley rat at 2 mg/kg, iv", "assay_type": "ADME, organism-based", "design": "dose 2 mg/kg, route intravenous", "settings": "in vivo", "in_short": "as §1"}, "Rattus norvegicus [16]": {"organism": "Rattus norvegicus", "experiment": "Plasma concentration in Lewis rat at ED50", "assay_type": "ADME, organism-based", "settings": "in vivo"}, "[17]": {"molecular_target": "RAF proto-oncogene serine/threonine-protein kinase (Homo sapiens) (UniProt P04049)", "sequence (P04049 whole entry)": "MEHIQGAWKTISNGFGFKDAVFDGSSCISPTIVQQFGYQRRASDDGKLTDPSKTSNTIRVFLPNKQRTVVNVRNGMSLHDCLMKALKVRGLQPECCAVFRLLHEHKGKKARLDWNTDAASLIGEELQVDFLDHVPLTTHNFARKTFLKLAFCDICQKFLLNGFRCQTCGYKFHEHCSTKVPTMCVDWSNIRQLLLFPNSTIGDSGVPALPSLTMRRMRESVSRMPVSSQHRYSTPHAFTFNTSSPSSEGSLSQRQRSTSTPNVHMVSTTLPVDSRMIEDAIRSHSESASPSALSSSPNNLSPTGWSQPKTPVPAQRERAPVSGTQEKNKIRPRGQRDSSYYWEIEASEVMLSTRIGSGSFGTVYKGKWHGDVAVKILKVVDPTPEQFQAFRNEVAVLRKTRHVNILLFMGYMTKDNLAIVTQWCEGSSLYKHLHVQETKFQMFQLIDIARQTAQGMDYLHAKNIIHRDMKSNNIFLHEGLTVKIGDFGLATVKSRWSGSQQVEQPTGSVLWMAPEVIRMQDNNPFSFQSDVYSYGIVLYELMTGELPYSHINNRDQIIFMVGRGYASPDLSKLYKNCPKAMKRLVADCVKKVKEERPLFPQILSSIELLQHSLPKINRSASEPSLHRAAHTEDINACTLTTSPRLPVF", "experiment": "Inhibition of c-Raf at 1.5 uM; values are per cent of control"}, "[18]": {"experiment": "Solubility in phosphate buffered saline", "assay_type": "physicochemical"}, "Cytochrome P450 3A4": {"molecular_target": "Cytochrome P450 3A4 (Homo sapiens, UniProt P08684)", "sequence (P08684 whole entry)": "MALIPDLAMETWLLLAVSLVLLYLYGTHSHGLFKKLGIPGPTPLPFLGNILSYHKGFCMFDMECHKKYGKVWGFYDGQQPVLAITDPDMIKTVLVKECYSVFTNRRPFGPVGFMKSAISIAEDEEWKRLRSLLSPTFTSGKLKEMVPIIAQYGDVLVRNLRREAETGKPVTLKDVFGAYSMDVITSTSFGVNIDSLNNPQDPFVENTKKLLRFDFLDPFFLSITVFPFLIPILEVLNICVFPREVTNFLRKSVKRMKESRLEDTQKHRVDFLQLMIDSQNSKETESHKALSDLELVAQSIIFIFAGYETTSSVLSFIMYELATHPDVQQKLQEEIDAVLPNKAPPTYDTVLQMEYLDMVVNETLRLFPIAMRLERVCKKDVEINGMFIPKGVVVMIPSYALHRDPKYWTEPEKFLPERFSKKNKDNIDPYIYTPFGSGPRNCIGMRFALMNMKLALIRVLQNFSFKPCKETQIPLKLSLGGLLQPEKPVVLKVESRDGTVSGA", "experiment": "Inhibition of CYP3A4", "assay_type": "ADME"}, "[19]": {"molecular_target": "Mitogen-activated protein kinase 10 (Homo sapiens, UniProt P53779)", "sequence (P53779 whole entry)": "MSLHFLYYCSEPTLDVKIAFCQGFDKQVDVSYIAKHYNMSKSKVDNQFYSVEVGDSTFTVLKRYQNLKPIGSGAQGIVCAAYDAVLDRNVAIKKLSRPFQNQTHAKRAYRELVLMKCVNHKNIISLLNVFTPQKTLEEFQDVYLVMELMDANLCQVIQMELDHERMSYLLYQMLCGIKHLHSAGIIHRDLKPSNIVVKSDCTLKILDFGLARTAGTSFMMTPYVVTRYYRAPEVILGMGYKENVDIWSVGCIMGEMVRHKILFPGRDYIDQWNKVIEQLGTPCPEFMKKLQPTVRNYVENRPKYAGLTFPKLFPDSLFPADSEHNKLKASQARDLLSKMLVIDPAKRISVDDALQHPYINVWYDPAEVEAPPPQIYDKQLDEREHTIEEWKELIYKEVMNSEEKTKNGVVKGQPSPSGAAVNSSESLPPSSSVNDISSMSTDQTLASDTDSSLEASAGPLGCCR", "experiment": "Inhibition of JNK3"}, "[20]": {"molecular_target": "T3, Mitogen-activated protein kinase 13 (Homo sapiens, UniProt O15264)", "T3 sequence (O15264 whole entry)": "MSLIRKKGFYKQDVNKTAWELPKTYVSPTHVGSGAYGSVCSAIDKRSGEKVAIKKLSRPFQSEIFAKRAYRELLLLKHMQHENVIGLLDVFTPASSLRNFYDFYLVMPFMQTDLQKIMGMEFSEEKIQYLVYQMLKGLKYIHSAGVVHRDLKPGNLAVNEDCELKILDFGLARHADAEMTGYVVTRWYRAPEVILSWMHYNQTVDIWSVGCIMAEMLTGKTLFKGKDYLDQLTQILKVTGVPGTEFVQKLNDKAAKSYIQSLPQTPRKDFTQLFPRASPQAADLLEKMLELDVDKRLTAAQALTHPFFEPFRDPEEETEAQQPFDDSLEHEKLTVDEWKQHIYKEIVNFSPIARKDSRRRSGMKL", "experiment": "Inhibition of p38delta"}, "Cytochrome P450 2C19": {"molecular_target": "Cytochrome P450 2C19 (Homo sapiens, UniProt P33261)", "sequence (P33261 whole entry)": "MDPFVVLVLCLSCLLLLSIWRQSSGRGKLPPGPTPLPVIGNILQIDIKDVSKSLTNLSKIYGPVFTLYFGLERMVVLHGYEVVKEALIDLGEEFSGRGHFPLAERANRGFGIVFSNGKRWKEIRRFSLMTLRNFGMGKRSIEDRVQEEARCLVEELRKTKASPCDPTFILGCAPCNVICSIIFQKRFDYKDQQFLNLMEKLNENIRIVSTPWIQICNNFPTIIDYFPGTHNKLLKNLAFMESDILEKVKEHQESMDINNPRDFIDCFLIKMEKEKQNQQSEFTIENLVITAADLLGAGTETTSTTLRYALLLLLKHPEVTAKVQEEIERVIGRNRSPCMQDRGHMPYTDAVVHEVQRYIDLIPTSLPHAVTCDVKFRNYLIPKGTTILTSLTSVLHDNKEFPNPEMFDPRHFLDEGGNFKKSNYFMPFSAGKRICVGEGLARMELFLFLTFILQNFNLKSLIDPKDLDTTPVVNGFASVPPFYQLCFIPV", "experiment": "Inhibition of CYP2C19", "assay_type": "ADME"}, "[21]": {"molecular_target": "Mitogen-activated protein kinase 14 (Homo sapiens, UniProt Q16539)", "sequence (Q16539 whole entry)": "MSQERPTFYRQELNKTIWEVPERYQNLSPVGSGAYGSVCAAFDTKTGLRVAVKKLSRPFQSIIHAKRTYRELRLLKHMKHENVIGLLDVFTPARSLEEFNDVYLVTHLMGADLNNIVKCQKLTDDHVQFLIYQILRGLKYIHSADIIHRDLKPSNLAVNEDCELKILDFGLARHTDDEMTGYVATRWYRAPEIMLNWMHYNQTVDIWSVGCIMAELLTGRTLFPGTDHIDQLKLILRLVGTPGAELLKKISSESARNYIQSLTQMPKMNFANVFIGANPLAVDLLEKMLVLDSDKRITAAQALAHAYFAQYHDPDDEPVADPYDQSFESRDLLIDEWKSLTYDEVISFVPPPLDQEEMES", "experiment": "Inhibition of human recombinant p38alpha assessed as phosphorylation of ATF2 by scintillation proximity assay"}, "Rattus norvegicus [22]": {"system": "Rattus norvegicus", "experiment": "Inhibition of LPS-induced TNFalpha production in Lewis rat at 0.03 mg/kg, po administered 60 mins prior to LPS challenge measured after 90 mins by ELISA"}, "[23]": {"experiment": "Half life in Sprague-Dawley rat at 2 mg/kg, iv", "assay_type": "ADME, organism-based", "design": "dose 2 mg/kg, route intravenous", "settings": "in vivo", "in_short": "as §1"}, "[24]": {"experiment": "Protein binding in rat plasma by ultrafiltration method", "settings": "read-out: PPB (converted)"}},
  "data": [
    {"compound": "Cn1c(=O)cc(Nc2cc(C(=O)NC3CC3)ccc2Cl)c2cnn(-c3ccc(F)cc3)c21", "values": [
      {"measurement": "IC50", "setting": "[1]", "value": "> 10", "unit": "µM"},
      {"measurement": "inhibition in vivo at 0.01 mg/kg", "setting": "Rattus norvegicus [2]", "value": 21, "unit": "%"},
      {"measurement": "IC50", "setting": "[3]", "value": "> 10", "unit": "µM"},
      {"measurement": "IC50", "setting": "Blood", "value": 0.0025, "unit": "µM"},
      {"measurement": "ED50", "setting": "Rattus norvegicus [4]", "value": 0.1, "unit": "mg/kg"},
      {"measurement": "bioavailability", "setting": "[5]", "value": 84, "unit": "%"},
      {"measurement": "solubility", "setting": "[6]", "value": 38.8, "unit": "µg/mL"},
      {"measurement": "Kp", "setting": "[7]", "value": 0.04},
      {"measurement": "IC50", "setting": "Cytochrome P450 2D6", "value": "> 21", "unit": "µM"},
      {"measurement": "AUC(0-inf)", "setting": "[8]", "value": 6550, "unit": "ng·h/mL"},
      {"measurement": "Vd", "setting": "[9]", "value": 0.97, "unit": "L/kg"},
      {"measurement": "inhibition in vivo at 0.1 mg/kg", "setting": "Rattus norvegicus [10]", "value": 50.1, "unit": "%"},
      {"measurement": "IC50", "setting": "[11]", "value": 0.004, "unit": "µM"},
      {"measurement": "solubility", "setting": "[12]", "value": 31.2, "unit": "µg/mL"},
      {"measurement": "IC50", "setting": "Cytochrome P450 1A2", "value": "> 30", "unit": "µM"},
      {"measurement": "fraction unbound", "setting": "Homo sapiens", "value": 0.06},
      {"measurement": "inhibition in vivo at 0.3 mg/kg", "setting": "Rattus norvegicus [13]", "value": 97.4, "unit": "%"},
      {"measurement": "IC50", "setting": "THP-1", "value": 0.0011, "unit": "µM"},
      {"measurement": "IC50", "setting": "[14]", "value": "> 10", "unit": "µM"},
      {"measurement": "IC50", "setting": "Cytochrome P450 2C9", "value": "> 21", "unit": "µM"},
      {"measurement": "clearance", "setting": "[15]", "value": 4.33, "unit": "mL/min/kg"},
      {"measurement": "Cp", "setting": "Rattus norvegicus [16]", "value": 3.2, "unit": "ng/mL"},
      {"measurement": "residual activity", "setting": "[17]", "value": 40, "unit": "%"},
      {"measurement": "solubility", "setting": "[18]", "value": 26.6, "unit": "µg/mL"},
      {"measurement": "IC50", "setting": "Cytochrome P450 3A4", "value": "> 30", "unit": "µM"},
      {"measurement": "IC50", "setting": "[19]", "value": "> 10", "unit": "µM"},
      {"measurement": "IC50", "setting": "[20]", "value": "> 10", "unit": "µM"},
      {"measurement": "IC50", "setting": "Cytochrome P450 2C19", "value": "> 21", "unit": "µM"},
      {"measurement": "IC50", "setting": "[21]", "value": 0.0015, "unit": "µM"},
      {"measurement": "inhibition in vivo at 0.03 mg/kg", "setting": "Rattus norvegicus [22]", "value": 5.6, "unit": "%"},
      {"measurement": "half-life", "setting": "[23]", "value": 5.8, "unit": "h"},
      {"measurement": "fraction unbound", "setting": "[24]", "value": 0.03}
    ]}
  ]
}
